Assay results published in ChEMBL document CHEMBL4152342, “Novel series of 6-(2-substitutedacetamido)-4-anilinoquinazolines as EGFR-ERK signal transduction inhibitors in MCF-7 breast cancer cells” (Eur J Med Chem, 2018).

How the values were obtained:
MCF7 = assay: Antiproliferative activity against human MCF7 cells after 48 hrs by MTT assay; assay type: functional, cell-based; settings: MCF7, 48 h
Outline: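 Cells seeded at 30,000 per well, grown 24 h at 37 °C, 5% CO2, then exposed to 5-fold serial dilutions of compound (dissolved in 1% DMSO) for 48 h under same conditions. MTT added at 5 mg/mL; after lysis, absorbance read at 570 nm 4 h later. IC50 taken from exponential viability-versus-concentration curve relative to untreated controls.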

HepG2 [1] = assay: Antiproliferative activity against human HepG2 cells after 48 hrs by MTT assay; assay type: functional, cell-based; settings: HepG2, 48 h
HepG2 [2] = assay: Potency index, ratio of erlotinib IC50 to compound IC50 for human HepG2 cells; assay type: functional

| SMILES | IC50 (MCF7) | IC50 (HepG2 [1]) | Ratio IC50 (HepG2 [2]) |
| --- | --- | --- | --- |
| O=C(CN1CCOCC1)Nc1ccc2ncnc(Nc3cccc(C(F)(F)F)c3)c2c1 | 15 µM | > 100 µM | – |
| O=C(CN1CCOCC1)Nc1ccc2ncnc(Nc3ccc(Cl)c(C(F)(F)F)c3)c2c1 | > 100 µM | > 100 µM | – |
| CN1CCN(CC(=O)Nc2ccc3ncnc(Nc4cccc(Cl)c4)c3c2)CC1 | > 100 µM | > 100 µM | – |
| O=C(CN1CCCCC1)Nc1ccc2ncnc(Nc3cccc(Cl)c3)c2c1 | > 100 µM | 12 µM | 2 |
| O=C(CN1CCCC1)Nc1ccc2ncnc(Nc3ccc(OCc4cccc(F)c4)cc3)c2c1 | 25 µM | 25.1 µM | – |
| O=C(CN1CCCC1)Nc1ccc2ncnc(Nc3cccc(C(F)(F)F)c3)c2c1 | > 100 µM | 25.2 µM | – |
| O=C(CN1CCOCC1)Nc1ccc2ncnc(Nc3ccc(Br)cc3)c2c1 | > 100 µM | > 100 µM | – |
| O=C(CN1CCOCC1)Nc1ccc2ncnc(Nc3cccc(Br)c3)c2c1 | 15 µM | 19 µM | – |
| O=C(CN1CCOCC1)Nc1ccc2ncnc(Nc3ccc(OCc4cccc(F)c4)cc3)c2c1 | > 100 µM | > 100 µM | – |
| O=C(CN1CCCCC1)Nc1ccc2ncnc(Nc3ccc(Cl)cc3)c2c1 | > 100 µM | 16 µM | – |
| O=C(CN1CCCCC1)Nc1ccc2ncnc(Nc3cccc(Br)c3)c2c1 | 3 µM | 16 µM | – |
| CN1CCN(CC(=O)Nc2ccc3ncnc(Nc4ccc(Br)cc4)c3c2)CC1 | > 100 µM | > 100 µM | – |
| O=C(CN1CCOCC1)Nc1ccc2ncnc(Nc3cccc(Cl)c3)c2c1 | > 100 µM | > 100 µM | – |
| CN1CCN(CC(=O)Nc2ccc3ncnc(Nc4cccc(Br)c4)c3c2)CC1 | 10 µM | 25.3 µM | – |
| O=C(CN1CCCCC1)Nc1ccc2ncnc(Nc3cccc(C(F)(F)F)c3)c2c1 | > 100 µM | > 100 µM | – |
| O=C(CN1CCCC1)Nc1ccc2ncnc(Nc3cccc(Cl)c3)c2c1 | > 100 µM | > 100 µM | – |

The next lines start with results.

| IC50 (MCF7) | IC50 (HepG2 [1]) | SMILES | Ratio IC50 (HepG2 [2]) |
| --- | --- | --- | --- |
| > 100 µM | > 100 µM | O=C(CN1CCCC1)Nc1ccc2ncnc(Nc3ccc(Br)cc3)c2c1 | – |
| > 100 µM | > 100 µM | O=C(CN1CCCC1)Nc1ccc2ncnc(Nc3ccc(Cl)c(C(F)(F)F)c3)c2c1 | – |
| > 100 µM | > 100 µM | O=C(CN1CCOCC1)Nc1ccc2ncnc(Nc3ccc(Cl)cc3)c2c1 | – |
| 16 µM | 18 µM | O=C(CN1CCCC1)Nc1ccc2ncnc(Nc3ccc(Cl)cc3)c2c1 | – |
| > 100 µM | > 100 µM | O=C(CN1CCCC1)Nc1ccc2ncnc(Nc3ccc(OCc4ccccc4)cc3)c2c1 | – |
| > 100 µM | > 100 µM | O=C(CN1CCCCC1)Nc1ccc2ncnc(Nc3ccc(Cl)c(C(F)(F)F)c3)c2c1 | – |
| 15 µM | > 100 µM | CN1CCN(CC(=O)Nc2ccc3ncnc(Nc4ccc(Cl)cc4)c3c2)CC1 | – |
| 25 µM | > 100 µM | O=C(CN1CCOCC1)Nc1ccc2ncnc(Nc3ccc(OCc4ccccc4)cc3)c2c1 | – |
| > 100 µM | > 100 µM | CN1CCN(CC(=O)Nc2ccc3ncnc(Nc4cccc(C(F)(F)F)c4)c3c2)CC1 | – |
| > 100 µM | > 100 µM | O=C(CN1CCCCC1)Nc1ccc2ncnc(Nc3ccc(Br)cc3)c2c1 | – |
| 12 µM | > 100 µM | O=C(CN1CCCC1)Nc1ccc2ncnc(Nc3cccc(Br)c3)c2c1 | – |
| > 100 µM | 25.3 µM | CN1CCN(CC(=O)Nc2ccc3ncnc(Nc4ccc(Cl)c(C(F)(F)F)c4)c3c2)CC1 | – |
